Assay results pooled from the literature.
Compare with care: the assays were run in different laboratories.
Target: cGMP-dependent protein kinase 2 (PRKG2, Homo sapiens, UniProt Q13237)
Residues used in one study (Q13237 1-762): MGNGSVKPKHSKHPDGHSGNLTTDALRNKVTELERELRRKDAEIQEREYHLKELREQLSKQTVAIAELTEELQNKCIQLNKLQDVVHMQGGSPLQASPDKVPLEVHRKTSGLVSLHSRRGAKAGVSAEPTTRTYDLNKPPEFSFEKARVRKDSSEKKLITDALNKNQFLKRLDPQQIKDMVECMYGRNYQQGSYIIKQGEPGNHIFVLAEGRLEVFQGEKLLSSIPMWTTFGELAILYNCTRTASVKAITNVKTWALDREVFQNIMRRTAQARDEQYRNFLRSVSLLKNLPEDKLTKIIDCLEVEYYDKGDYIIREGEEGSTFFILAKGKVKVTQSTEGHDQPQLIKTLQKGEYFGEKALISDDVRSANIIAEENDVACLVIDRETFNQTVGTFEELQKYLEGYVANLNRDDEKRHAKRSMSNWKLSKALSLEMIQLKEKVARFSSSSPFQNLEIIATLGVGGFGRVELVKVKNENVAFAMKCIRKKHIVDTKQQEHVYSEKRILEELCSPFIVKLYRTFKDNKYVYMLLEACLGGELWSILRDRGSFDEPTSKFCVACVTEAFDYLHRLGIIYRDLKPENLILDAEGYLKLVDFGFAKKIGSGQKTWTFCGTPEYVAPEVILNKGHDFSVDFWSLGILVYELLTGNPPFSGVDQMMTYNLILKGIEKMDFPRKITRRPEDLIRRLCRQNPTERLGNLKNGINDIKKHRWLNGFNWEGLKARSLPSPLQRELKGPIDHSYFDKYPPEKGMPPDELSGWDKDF

`O=C(c1ccc(Nc2ncc(Cl)c(-c3ccc(Cl)s3)n2)cc1)N1CCC(N2CCCC2)CC1` has a remaining binding of 42% (binding, competition with immobilised ligand; 1 µM).
`c1cnn2ncc(-c3ccnc(N4CCC45COC5)n3)c2c1` has a remaining binding of 82% (binding; 1 µM).
For `COc1cnc(Nc2cccc(S(N)(=O)=O)c2)nc1N1CCN(c2ccccc2)C(=O)C1`, the remaining binding was 100% (binding, competition with immobilised ligand; 1 µM).
`O=C1CCc2cc(Nc3cc(OC4CCOCC4)c([N+](=O)[O-])cc3Cl)ccc2N1` gave a remaining binding of 85% (cell-free assay, competition with immobilised ligand; 1 µM).
`CNC(=O)[C@@H]1CC[C@@H](n2c(-c3ccc4cnccc4c3)nc3ccc(C(=O)NCc4cccc(C(N)=O)c4)cc32)C1` gave a remaining binding of 100% (binding, competition with immobilised ligand; 1 µM).
For `Nc1ncc2c(n1)-c1c([nH]c3ccc(C#CC4CC4)cc13)CCCC2`, the remaining binding was 80% (binding, competition with immobilised ligand; 1 µM).
`CCC(=O)N[C@H]1CC[C@@H](C(=O)N(C)c2ccc(-c3nc4ccccc4o3)cc2)C1` has a remaining binding of 100% (cell-free assay, competition with immobilised ligand; 1 µM).
`N[C@H]1CCN(c2nccc(-c3cnn4ncccc34)n2)C1` gave a remaining binding of 91% (binding; 1 µM).
The remaining binding of `O=C(Nc1c[nH]nc1C(=O)NC1CCNCC1)c1cc(F)cc(F)c1` is reported as 91% (binding, competition with immobilised ligand; 1 µM).
For `COc1ccnn2ncc(-c3ccnc(N(C)C)n3)c12`, the remaining binding was 100% (binding; 1 µM).
`NS(=O)(=O)c1cc(NC(=O)C2(c3ccccc3Cl)CC2)ccc1Oc1cccc(Cl)c1` gave a remaining binding of 100% (cell-free assay, competition with immobilised ligand; 1 µM).
`CN(c1nccc(-c2cnn3ncccc23)n1)C1CC1` gave a remaining binding of 100% (binding; 1 µM).
With `COc1ncc2cc3ccccc3nc2c1C#N` the remaining binding was 100% (cell-free assay, competition with immobilised ligand; 5 µM).
`CC1CCCN1c1nccc(-c2cnn3ncccc23)n1` (stereo not shown) has a remaining binding of 97% (binding; 1 µM).
`O=C(O)c1cc(-c2ccc(C3CCNCC3)cc2)c2ccc(-c3ccc(C(F)(F)F)cc3)cc2c1` has a remaining binding of 79% (cell-free assay, competition with immobilised ligand; 1 µM).
`CN(C)c1nccc(-c2cnn3ncccc23)n1` gave a remaining binding of 100% (binding; 1 µM).
`CN(C)C(=O)Cn1cc(-c2nc(C3(c4ccc(-c5cnc(N)nc5)cc4)CC3)no2)cn1` gave a remaining binding of 100% (cell-free assay, competition with immobilised ligand; 1 µM).
`O=C(NCCCN1CCOCC1)c1ccc(Nc2nccc(-c3cc4ccccc4s3)n2)cc1` has a remaining binding of 43% (binding, competition with immobilised ligand; 1 µM).
`C[C@@H]1CCN(c2nccc(-c3cnn4ncccc34)n2)C1` has a remaining binding of 81% (binding; 1 µM).
`FC(F)(F)Oc1cccc(-c2cnc3ccc(-c4ccncc4)nn23)c1` has a remaining binding of 88% (cell-free assay, competition with immobilised ligand; 5 µM).
The remaining binding of `O=C(NCCCN1CCOCC1)c1ccc(Nc2ncc(Cl)c(-c3ccc(Cl)s3)n2)cc1` is reported as 54% (binding, competition with immobilised ligand; 1 µM).
For `CCC(=N\O)/C(C)=C/c1ccc(F)cc1`, the remaining binding was 79% (cell-free assay, competition with immobilised ligand; 1 µM).
